Experiments:
[1] = Selectivity index, ratio of IC50 for human HepG2/C3A cells to MIC for Mycobacterium tuberculosis H37Rv; type: functional
In short: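 Selectivity index calculated as C3A neutral red NI50 (24 h) divided by the H37Rv luminometric MIC50.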

[2] = Cytotoxicity against human HepG2/C3A cells after 24 hrs by neutral red assay; type: cell-based
In short: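 C3A cells seeded at 40 000 per well and allowed to recover. Exposed 24 h at 37 °C, 5% CO2 to serial dilutions in DMEM + 10% FCS, tested from 10 to 0.1. Then 3 h neutral red uptake, extracted with ethanol/acetic acid, OD read at 530 nm with 620 nm reference. NI50 is the concentration reducing uptake by 50%.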

SMILES | Selectivity Index [1] | IC50 [2]
CCCCCNC(=N)c1ccc(N2CCN(c3ccccc3)CC2)cc1.Cl | 9.39 | 11.2 µM
CCCCCCCCNC(=N)c1ccc(N2CCN(c3ccccc3)CC2)cc1.Cl | 72.19 | 5.18 µM
CCCCCCNC(=N)c1ccc(N2CCN(c3ccccc3)CC2)cc1.Cl | 25.38 | 6.71 µM
CCCCCCCCCCCCNC(=N)c1ccc(N2CCN(c3ccccc3)CC2)cc1.Cl | 107.52 | 5.61 µM
CCCCCCCNC(=N)c1ccc(N2CCN(c3ccccc3)CC2)cc1.Cl | 57.2 | 5.21 µM
CNC(=N)c1ccc(N2CCN(c3ccccc3)CC2)cc1.Cl | 4.45 | 71 µM
Cl.N=C(N)c1ccc(N2CCN(c3ccccc3)CC2)cc1 | 2.26 | 66.9 µM
CCCNC(=N)c1ccc(N2CCN(c3ccccc3)CC2)cc1.Cl | 3.92 | 27.5 µM
CCNC(=N)c1ccc(N2CCN(c3ccccc3)CC2)cc1.Cl | 3.49 | 41.7 µM
CCCCNC(=N)c1ccc(N2CCN(c3ccccc3)CC2)cc1.Cl | 8.03 | 17.4 µM
